Data taken from ChEMBL document CHEMBL2016492, “Design and synthesis of carbamate and thiocarbamate derivatives and their inhibitory activities of NO production in LPS activated macrophages” (Bioorg Med Chem Lett, 2012).
Activity calls are given as the source filed them. No cut-off for these calls is given here.

Key:
RAW264.7 [1] = assay: Inhibition of LPS-induced NO production in mouse RAW264.7 cells at 20 uM after 20 hrs by Griess method; type: functional; details: RAW264.7, 20 h
Summary of the method: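 Same nitrite read-out in RAW 264.7 cells: 1% FBS medium, LPS 1 μg/mL with compound at 20 μM for 20 h. Griess reagent, 570 nm, nitrite standard curve. Percent inhibition relative to LPS-only control, n = 3.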

RAW264.7 [2] = assay: Inhibition of LPS-induced NO production in mouse RAW264.7 cells after 20 hrs by Griess method; type: functional, cell-based; details: RAW264.7, 20 h
Summary of the method: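 RAW 264.7 cells in 10% FBS-DMEM plated at 1 × 10⁵ cells/mL for 24 h, then switched to 1% FBS medium. Incubated 20 h with LPS (1 μg/mL) ± compounds. Nitrite in supernatant measured with Griess reagent, 10 min at room temperature, absorbance 570 nm, sodium nitrite standard curve. IC50 taken from dose–response curve; mean ± SD of three experiments.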

RAW264.7 [3] = assay: Inhibition of LPS-induced iNOS protein expression in mouse RAW264.7 cells at 20 uM after 20 hrs by Western blot analysis; type: functional, cell-based
Summary of the method: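 RAW 264.7 cells at 8 × 10⁵ per 60 mm dish treated 20 h with LPS (1 μg/mL) and compound (5, 20 μM). Cells washed and lysed; 20 μg lysate protein run on 8% SDS-PAGE, transferred to PVDF. Probed with anti-iNOS and anti-β-actin (internal control); ECL detection. Representative of three independent experiments.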

RAW264.7 [4] = assay: Inhibition of LPS-induced iNOS mRNA expression in mouse RAW264.7 cells at 20 uM after 6 hrs by RT-PCR analysis; type: functional, cell-based
Summary of the method: (§1)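 RAW 264.7 cells at 8 × 10⁵ per 60 mm dish stimulated 6 h with LPS (1 μg/mL) plus compound at 5 or 20 μM. Total RNA extracted; iNOS mRNA measured by RT-PCR with β-actin as internal control. PCR run 25 cycles (94 °C 30 s, 55 °C 30 s, 72 °C 30 s); products run on 2% agarose gel. Representative of three independent experiments.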

RAW264.7 [5] = assay: Inhibition of LPS-induced iNOS mRNA expression in mouse RAW264.7 cells at 5 uM after 6 hrs by RT-PCR analysis; type: functional, cell-based; summary of the method: as §1
[6] = target: Transcription factor p65 (Mus musculus) (UniProt Q04207); assay: Inhibition of NF-kB p65 nuclear translocation in LPS-stimulated mouse RAW264.7 cells at 5 uM treated 30 mins before LPS challenge measured after 15 mins by Western blot analysis
[7] = target: Transcription factor p65 (Mus musculus) (UniProt Q04207); assay: Inhibition of NF-kB p65 nuclear translocation in LPS-stimulated mouse RAW264.7 cells at 20 uM treated 30 mins before LPS challenge measured after 15 mins by Western blot analysis
RAW264.7 [8] = assay: Inhibition of LPS-induced NO production in mouse RAW264.7 cells at 100 uM after 20 hrs by Griess method; type: functional; details: RAW264.7, 20 h

Transcription factor p65 (Mus musculus), sequence (Q04207 whole entry): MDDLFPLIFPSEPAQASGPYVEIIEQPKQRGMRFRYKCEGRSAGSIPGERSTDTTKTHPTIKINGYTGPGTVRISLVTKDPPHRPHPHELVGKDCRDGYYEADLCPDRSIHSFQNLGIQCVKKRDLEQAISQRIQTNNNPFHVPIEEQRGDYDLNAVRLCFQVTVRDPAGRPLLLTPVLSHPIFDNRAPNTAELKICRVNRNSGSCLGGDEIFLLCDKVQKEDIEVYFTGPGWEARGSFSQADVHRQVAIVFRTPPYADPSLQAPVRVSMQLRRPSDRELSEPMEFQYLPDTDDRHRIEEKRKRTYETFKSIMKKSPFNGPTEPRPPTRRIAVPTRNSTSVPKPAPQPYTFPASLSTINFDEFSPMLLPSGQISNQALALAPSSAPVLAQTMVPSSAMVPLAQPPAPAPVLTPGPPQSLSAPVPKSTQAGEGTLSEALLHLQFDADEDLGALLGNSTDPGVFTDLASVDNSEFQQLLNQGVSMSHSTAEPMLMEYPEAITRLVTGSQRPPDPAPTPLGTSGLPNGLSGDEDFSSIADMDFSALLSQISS

Question: `CC(C)OC(=S)Nc1ccc(OCCn2c3ccccc3c3ccccc32)cc1` was tested. Which inhibition at 20 µM (RAW264.7 [1]) did it give?
Answer: 20%

Question: Which inhibition at 20 µM (RAW264.7 [1]) does the source give for `O=C(Nc1ccc(OCCn2c3ccccc3c3ccccc32)cc1)Oc1ccc([N+](=O)[O-])cc1` here?
Answer: 22%

Question: Which results are given for `CCOC(=O)CNC(=S)Oc1ccc(OCCn2c3ccccc3c3ccccc32)cc1`?
Answer: inhibition at 20 µM (RAW264.7 [1]): 73%; IC50 (RAW264.7 [2]): 6.5 µM; inhibition (RAW264.7 [3]): Active; inhibition (RAW264.7 [4]): Active; inhibition (RAW264.7 [5]): Active; inhibition [6]: Active; inhibition [7]: Active

Question: How did the inhibition at 20 µM (RAW264.7 [1]) turn out when `CSC(=O)Nc1ccc(OCCn2c3ccccc3c3ccccc32)cc1` was run?
Answer: 44%

Question: `CCNC(=S)Oc1ccc(OCCn2c3ccccc3c3ccccc32)cc1` was tested. Which inhibition at 20 µM (RAW264.7 [1]) did it give?
Answer: 10%

Question: With `N=C(N)NN` [PIMAGEDINE] as the compound, how does the inhibition at 100 µM (RAW264.7 [8]) read?
Answer: 74%

Question: Which results are given for `COC(=S)Nc1ccc(OCCn2c3ccccc3c3ccccc32)cc1`?
Answer: inhibition at 20 µM (RAW264.7 [1]): 60%; IC50 (RAW264.7 [2]): 12 µM; inhibition (RAW264.7 [3]): Active; inhibition (RAW264.7 [4]): Active; inhibition [6]: Active; inhibition [7]: Active

Question: How did the inhibition at 20 µM (RAW264.7 [1]) turn out when `CCNC(=O)Oc1ccc(OCCn2c3ccccc3c3ccccc32)cc1` was run?
Answer: 10%

Question: With `S=C(Nc1ccc(OCCn2c3ccccc3c3ccccc32)cc1)OCc1ccccc1` as the compound, how does the inhibition at 20 µM (RAW264.7 [1]) read?
Answer: 18%

Question: How did the inhibition at 20 µM (RAW264.7 [1]) turn out when `COC(=O)CNC(=O)Oc1ccc(OCCn2c3ccccc3c3ccccc32)cc1` was run?
Answer: 33%

Question: Which inhibition at 20 µM (RAW264.7 [1]) does the source give for `CCOC(=O)CNC(=O)Oc1ccc(OCCn2c3ccccc3c3ccccc32)cc1` here?
Answer: 35%

Question: For `CCSC(=O)Nc1ccc(OCCn2c3ccccc3c3ccccc32)cc1`, which inhibition at 20 µM (RAW264.7 [1]) is on record?
Answer: 26%
